Data taken from ChEMBL document CHEMBL5058577, “EUbOPEN Chemogenomics Library 2 (Multiplex)” (2022).
Non-standard residues stand in square brackets, D forms with d. Residues, ends and D or L forms follow the SMILES beside them.

Test system: HEK-293T
Assay: Multiplex assay against HEK293T
Type: toxicity, cell-based
Details: human
Method in brief: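 Cells stained live at seeding with Hoechst33342, BioTracker Green Microtubule Cytoskeleton Dye, MitoTracker Red and Annexin V Alexa Fluor 680 were imaged on a CQ1 microscope at 37°C and 5% CO2 after compound addition. Their classification by CellPathfinder machine-learning gating ran from Hoechst high-intensity objects versus normal cells, to healthy, pyknosed or fragmented nuclei among normal cells, to mitotic or apoptotic among pyknosed cells. Tubulin, mitochondrial-mass and membrane-permeability phenotypes are per cents of healthy-nucleus cells.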

[1] = 12 h, 1 µM, compound concentration 1 uM, replicate 1
[2] = 12 h, 1 µM, compound concentration 1 uM, replicate 2
[3] = 12 h, 10 µM, compound concentration 10 uM, replicate 1
[4] = 12 h, 10 µM, compound concentration 10 uM, replicate 2
[5] = 24 h, 1 µM, compound concentration 1 uM, replicate 1
[6] = 24 h, 1 µM, compound concentration 1 uM, replicate 2
[7] = 24 h, 10 µM, compound concentration 10 uM, replicate 1
[8] = 24 h, 10 µM, compound concentration 10 uM, replicate 2
[9] = 48 h, 1 µM, compound concentration 1 uM, replicate 1
[10] = 48 h, 1 µM, compound concentration 1 uM, replicate 2
[11] = 48 h, 10 µM, compound concentration 10 uM, replicate 1
[12] = 48 h, 10 µM, compound concentration 10 uM, replicate 2

Compound: CC(C)C[C@@H]1NC(=O)[C@@H](C(C)C)NC(=O)[C@@H]2CCCN2C(=O)[C@@H](CC(=O)O)NC(=O)[C@@H](Cc2c[nH]c3ccccc23)NC1=O [BQ-123] (cyclo(L[dW][dD]P[dV]))
- Population Apoptotic (%) [1]: 46%
- Population Fragmented Nuclei (%) [1]: 7%
- Population Healthy Nuclei (%) [1]: 80%
- Population Hoechst High Intensity Objects (%) [1]: 4%
- Population Membrane Permeable-Phenotype (%) [1]: 0%
- Population Mitochondria Different-Phenotype (%) [1]: 39%
- Population Mitotic Cells (%) [1]: 53%
- Population Normal (%) [1]: 95%
- Population Pyknosed Nuclei (%) [1]: 11%
- Population Tubulin-Different-Phenotype (%) [1]: 32%
- Total Cell Count [1]: 376
- Population Fragmented Nuclei (%) [2]: 5%
- Population Healthy Nuclei (%) [2]: 82%
- Population Hoechst High Intensity Objects (%) [2]: 7%
- Population Mitochondria Different-Phenotype (%) [2]: 59%
- Population Normal (%) [2]: 92%
- Population Tubulin-Different-Phenotype (%) [2]: 19%
- Total Cell Count [2]: 392
- Population Apoptotic (%) [3]: 30%
- Population Fragmented Nuclei (%) [3]: 7%
- Population Healthy Nuclei (%) [3]: 78%
- Population Hoechst High Intensity Objects (%) [3]: 7%
- Population Membrane Permeable-Phenotype (%) [3]: 0%
- Population Mitochondria Different-Phenotype (%) [3]: 48%
- Population Mitotic Cells (%) [3]: 69%
- Population Normal (%) [3]: 92%
- Population Pyknosed Nuclei (%) [3]: 14%
- Population Tubulin-Different-Phenotype (%) [3]: 31%
- Total Cell Count [3]: 387
- Population Apoptotic (%) [4]: 71%
- Population Fragmented Nuclei (%) [4]: 5%
- Population Hoechst High Intensity Objects (%) [4]: 11%
- Population Mitochondria Different-Phenotype (%) [4]: 65%
- Population Mitotic Cells (%) [4]: 28%
- Population Normal (%) [4]: 88%
- Population Pyknosed Nuclei (%) [4]: 16%
- Population Tubulin-Different-Phenotype (%) [4]: 22%
- Total Cell Count [4]: 265
- Population Apoptotic (%) [5]: 26%
- Population Fragmented Nuclei (%) [5]: 10%
- Population Healthy Nuclei (%) [5]: 79%
- Population Hoechst High Intensity Objects (%) [5]: 3%
- Population Membrane Permeable-Phenotype (%) [5]: 0%
- Population Mitochondria Different-Phenotype (%) [5]: 27%
- Population Mitotic Cells (%) [5]: 73%
- Population Normal (%) [5]: 96%
- Population Pyknosed Nuclei (%) [5]: 9%
- Population Tubulin-Different-Phenotype (%) [5]: 21%
- Total Cell Count [5]: 497
- Population Apoptotic (%) [6]: 40%
- Population Fragmented Nuclei (%) [6]: 7%
- Population Healthy Nuclei (%) [6]: 82%
- Population Hoechst High Intensity Objects (%) [6]: 5%
- Population Mitochondria Different-Phenotype (%) [6]: 35%
- Population Mitotic Cells (%) [6]: 59%
- Population Normal (%) [6]: 94%
- Population Tubulin-Different-Phenotype (%) [6]: 14%
- Total Cell Count [6]: 538
- Population Apoptotic (%) [7]: 25%
- Population Fragmented Nuclei (%) [7]: 11%
- Population Healthy Nuclei (%) [7]: 77%
- Population Hoechst High Intensity Objects (%) [7]: 6%
- Population Membrane Permeable-Phenotype (%) [7]: 0%
- Population Mitochondria Different-Phenotype (%) [7]: 31%
- Population Mitotic Cells (%) [7]: 75%
- Population Normal (%) [7]: 93%
- Population Pyknosed Nuclei (%) [7]: 11%
- Population Tubulin-Different-Phenotype (%) [7]: 24%
- Total Cell Count [7]: 511
- Population Apoptotic (%) [8]: 57%
- Population Fragmented Nuclei (%) [8]: 8%
- Population Healthy Nuclei (%) [8]: 78%
- Population Hoechst High Intensity Objects (%) [8]: 7%
- Population Mitochondria Different-Phenotype (%) [8]: 50%
- Population Mitotic Cells (%) [8]: 42%
- Population Normal (%) [8]: 92%
- Population Pyknosed Nuclei (%) [8]: 12%
- Population Tubulin-Different-Phenotype (%) [8]: 18%
- Total Cell Count [8]: 302
- Population Apoptotic (%) [9]: 21%
- Population Fragmented Nuclei (%) [9]: 11%
- Population Healthy Nuclei (%) [9]: 79%
- Population Hoechst High Intensity Objects (%) [9]: 3%
- Population Membrane Permeable-Phenotype (%) [9]: 0%
- Population Mitochondria Different-Phenotype (%) [9]: 22%
- Population Mitotic Cells (%) [9]: 78%
- Population Normal (%) [9]: 96%
- Population Pyknosed Nuclei (%) [9]: 9%
- Population Tubulin-Different-Phenotype (%) [9]: 15%
- Total Cell Count [9]: 719
- Population Apoptotic (%) [10]: 24%
- Population Healthy Nuclei (%) [10]: 81%
- Population Hoechst High Intensity Objects (%) [10]: 5%
- Population Membrane Permeable-Phenotype (%) [10]: 1%
- Population Mitochondria Different-Phenotype (%) [10]: 18%
- Population Mitotic Cells (%) [10]: 75%
- Population Normal (%) [10]: 94%
- Population Pyknosed Nuclei (%) [10]: 7%
- Population Tubulin-Different-Phenotype (%) [10]: 10%
- Total Cell Count [10]: 777
- Population Apoptotic (%) [11]: 25%
- Population Fragmented Nuclei (%) [11]: 16%
- Population Healthy Nuclei (%) [11]: 77%
- Population Hoechst High Intensity Objects (%) [11]: 3%
- Population Membrane Permeable-Phenotype (%) [11]: 1%
- Population Mitochondria Different-Phenotype (%) [11]: 21%
- Population Mitotic Cells (%) [11]: 75%
- Population Normal (%) [11]: 96%
- Population Pyknosed Nuclei (%) [11]: 6%
- Population Tubulin-Different-Phenotype (%) [11]: 15%
- Total Cell Count [11]: 756
- Population Apoptotic (%) [12]: 40%
- Population Fragmented Nuclei (%) [12]: 11%
- Population Healthy Nuclei (%) [12]: 80%
- Population Membrane Permeable-Phenotype (%) [12]: 0%
- Population Mitochondria Different-Phenotype (%) [12]: 29%
- Population Mitotic Cells (%) [12]: 59%
- Population Pyknosed Nuclei (%) [12]: 8%
- Population Tubulin-Different-Phenotype (%) [12]: 16%
- Total Cell Count [12]: 477

Compound: CC(C)(O)C(=O)N1CCN(c2ccc(C(F)(F)F)c(C3=C(c4c[nH]c5ccccc45)C(=O)NC3=O)c2)CC1
- Population Apoptotic (%) [1]: 33%
- Population Fragmented Nuclei (%) [1]: 4%
- Population Healthy Nuclei (%) [1]: 78%
- Population Hoechst High Intensity Objects (%) [1]: 8%
- Population Membrane Permeable-Phenotype (%) [1]: 0%
- Population Mitochondria Different-Phenotype (%) [1]: 43%
- Population Mitotic Cells (%) [1]: 66%
- Population Normal (%) [1]: 91%
- Population Pyknosed Nuclei (%) [1]: 16%
- Population Tubulin-Different-Phenotype (%) [1]: 28%
- Total Cell Count [1]: 381
- Population Apoptotic (%) [2]: 46%
- Population Fragmented Nuclei (%) [2]: 5%
- Population Healthy Nuclei (%) [2]: 76%
- Population Hoechst High Intensity Objects (%) [2]: 7%
- Population Mitochondria Different-Phenotype (%) [2]: 58%
- Population Mitotic Cells (%) [2]: 53%
- Population Normal (%) [2]: 92%
- Population Pyknosed Nuclei (%) [2]: 17%
- Population Tubulin-Different-Phenotype (%) [2]: 30%
- Total Cell Count [2]: 293
- Population Apoptotic (%) [3]: 51%
- Population Fragmented Nuclei (%) [3]: 4%
- Population Healthy Nuclei (%) [3]: 74%
- Population Hoechst High Intensity Objects (%) [3]: 10%
- Population Membrane Permeable-Phenotype (%) [3]: 0%
- Population Mitochondria Different-Phenotype (%) [3]: 61%
- Population Mitotic Cells (%) [3]: 48%
- Population Normal (%) [3]: 89%
- Population Pyknosed Nuclei (%) [3]: 20%
- Population Tubulin-Different-Phenotype (%) [3]: 62%
- Total Cell Count [3]: 338
- Population Apoptotic (%) [4]: 72%
- Population Fragmented Nuclei (%) [4]: 3%
- Population Healthy Nuclei (%) [4]: 75%
- Population Hoechst High Intensity Objects (%) [4]: 7%
- Population Mitochondria Different-Phenotype (%) [4]: 90%
- Population Mitotic Cells (%) [4]: 27%
- Population Normal (%) [4]: 92%
- Population Pyknosed Nuclei (%) [4]: 21%
- Population Tubulin-Different-Phenotype (%) [4]: 63%
- Total Cell Count [4]: 203
- Population Apoptotic (%) [5]: 33%
- Population Fragmented Nuclei (%) [5]: 8%
- Population Healthy Nuclei (%) [5]: 74%
- Population Hoechst High Intensity Objects (%) [5]: 5%
- Population Membrane Permeable-Phenotype (%) [5]: 0%
- Population Mitochondria Different-Phenotype (%) [5]: 32%
- Population Mitotic Cells (%) [5]: 66%
- Population Normal (%) [5]: 94%
- Population Pyknosed Nuclei (%) [5]: 17%
- Population Tubulin-Different-Phenotype (%) [5]: 19%
- Total Cell Count [5]: 469
- Population Apoptotic (%) [6]: 29%
- Population Fragmented Nuclei (%) [6]: 5%
- Population Healthy Nuclei (%) [6]: 79%
- Population Mitochondria Different-Phenotype (%) [6]: 48%
- Population Mitotic Cells (%) [6]: 70%
- Population Pyknosed Nuclei (%) [6]: 14%
- Total Cell Count [6]: 335
- Population Apoptotic (%) [7]: 45%
- Population Fragmented Nuclei (%) [7]: 6%
- Population Healthy Nuclei (%) [7]: 71%
- Population Hoechst High Intensity Objects (%) [7]: 4%
- Population Membrane Permeable-Phenotype (%) [7]: 1%
- Population Mitochondria Different-Phenotype (%) [7]: 48%
- Population Mitotic Cells (%) [7]: 54%
- Population Normal (%) [7]: 95%
- Population Pyknosed Nuclei (%) [7]: 22%
- Population Tubulin-Different-Phenotype (%) [7]: 43%
- Total Cell Count [7]: 387
- Population Apoptotic (%) [8]: 66%
- Population Fragmented Nuclei (%) [8]: 2%
- Population Hoechst High Intensity Objects (%) [8]: 7%
- Population Membrane Permeable-Phenotype (%) [8]: 0%
- Population Mitochondria Different-Phenotype (%) [8]: 84%
- Population Mitotic Cells (%) [8]: 34%
- Population Normal (%) [8]: 92%
- Population Pyknosed Nuclei (%) [8]: 25%
- Population Tubulin-Different-Phenotype (%) [8]: 60%
- Total Cell Count [8]: 212
- Population Apoptotic (%) [9]: 25%
- Population Fragmented Nuclei (%) [9]: 9%
- Population Healthy Nuclei (%) [9]: 79%
- Population Hoechst High Intensity Objects (%) [9]: 2%
- Population Membrane Permeable-Phenotype (%) [9]: 0%
- Population Mitochondria Different-Phenotype (%) [9]: 21%
- Population Mitotic Cells (%) [9]: 74%
- Population Normal (%) [9]: 97%
- Population Pyknosed Nuclei (%) [9]: 10%
- Population Tubulin-Different-Phenotype (%) [9]: 14%
- Total Cell Count [9]: 780
- Population Apoptotic (%) [10]: 27%
- Population Fragmented Nuclei (%) [10]: 10%
- Population Hoechst High Intensity Objects (%) [10]: 5%
- Population Mitochondria Different-Phenotype (%) [10]: 29%
- Population Mitotic Cells (%) [10]: 72%
- Population Normal (%) [10]: 94%
- Population Tubulin-Different-Phenotype (%) [10]: 15%
- Total Cell Count [10]: 571
- Population Apoptotic (%) [11]: 54%
- Population Fragmented Nuclei (%) [11]: 8%
- Population Healthy Nuclei (%) [11]: 71%
- Population Hoechst High Intensity Objects (%) [11]: 8%
- Population Membrane Permeable-Phenotype (%) [11]: 0%
- Population Mitochondria Different-Phenotype (%) [11]: 53%
- Population Mitotic Cells (%) [11]: 45%
- Population Normal (%) [11]: 91%
- Population Pyknosed Nuclei (%) [11]: 19%
- Population Tubulin-Different-Phenotype (%) [11]: 25%
- Total Cell Count [11]: 467
- Population Apoptotic (%) [12]: 78%
- Population Fragmented Nuclei (%) [12]: 9%
- Population Mitochondria Different-Phenotype (%) [12]: 71%
- Population Mitotic Cells (%) [12]: 21%
- Population Tubulin-Different-Phenotype (%) [12]: 40%
- Total Cell Count [12]: 227
